Sampled rows, rich in hits. Any-hit rate of the full collection: about 2.5%.
Diaph inh CS: diaphorase inhibitors and chemical oxidizers, primary screen, counter-screen for diaphorase-coupled primary assays, biochemical, uHTS, resorufin fluorescence; diaphorase resazurin-to-resorufin fluorescence, NADH, 16 min; bacterial (C. kluyveri) enzyme, not human; inhibition, % at 20 µM; hit rate 0.69% among 190,000;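 active means primary screen inhibition at 20 µM above a set limit, cut at about 50% in these data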;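 further: plate controls were DMSO with full reaction for no effect and wells lacking NADH for full effect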
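Test system: diaphorase enzyme from Clostridium kluyveri; amount: diaphorase at 0.14 U/mL in enzyme working solution; detection: fluorescence of resorufin formed from resazurin, Ex 544/Em 590 nm; times: reaction incubation of 16 min at room temperature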
FLuc inh counter: firefly luciferase enzyme inhibitors, primary screen, artefact control for luciferase-based inhibitor screens, biochemical, luminescence, ATPLite; AID 1006, 2008; Luciferin 4-monooxygenase (Photinus pyralis), P08659; inhibition, % at 10 µM; 10 min; hit rate 1.5% among 200,000;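 active means inhibition above about 50% when tested at 10 µM, limit read from the data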
PMI act: activators of human PMI, primary screen, biochemical, fluorescence intensity, near-Km mannose 6-phosphate. activation factor at 20 µM. Mannose-6-phosphate isomerase (Homo sapiens), P34949. purified human PMI, coupled resazurin fluorescence, 20 min; stronger effect = higher value; 1 = vehicle control, 0 substrate-free wells. hit rate 0.005% among 190,000. AID 1214, 2008;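 active means activation factor of 2 or more at 20 µM, relative to plate controls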
Target sequence (P34949 whole entry, looked up): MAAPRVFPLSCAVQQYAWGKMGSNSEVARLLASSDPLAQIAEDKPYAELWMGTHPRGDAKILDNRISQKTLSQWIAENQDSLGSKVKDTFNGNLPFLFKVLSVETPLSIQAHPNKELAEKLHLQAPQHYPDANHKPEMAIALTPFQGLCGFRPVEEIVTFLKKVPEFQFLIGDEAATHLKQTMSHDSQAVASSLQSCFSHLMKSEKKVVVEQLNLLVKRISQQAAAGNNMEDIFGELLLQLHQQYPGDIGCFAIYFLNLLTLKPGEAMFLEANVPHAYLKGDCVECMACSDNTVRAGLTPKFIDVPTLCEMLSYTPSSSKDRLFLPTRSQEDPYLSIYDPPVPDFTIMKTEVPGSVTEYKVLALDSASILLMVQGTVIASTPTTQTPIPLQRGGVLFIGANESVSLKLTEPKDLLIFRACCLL
Diaph act CS: compounds boosting diaphorase resazurin reduction – biochemical, uHTS, resorufin fluorescence, counter-screen for diaphorase-coupled primary assays, primary screen; activation factor at 20 µM; Diaphorase/resazurin coupled assay, 16 min; stronger effect = higher value; 1 = vehicle wells, 0 = NADH-free wells; hit rate 0.005% among 190,000; AID 1229, 2008;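 active means diaphorase activity raised at least twofold by the compound at 20 µM; inactive means activation factor below 2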
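Measured by – red resorufin fluorescence at 544/590 nm excitation/emission · Test system – Clostridium kluyveri diaphorase, purified enzyme · Incubation – reaction time 16 min, room temperature · Buffer or medium – 50 mM HEPES pH 7.4 with 4.542 mM MgCl2, 0.005% Tween 20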
PMI act hi M6P: human PMI activators, high substrate, primary screen, biochemical, fluorescence intensity, near-saturating mannose 6-phosphate | Mannose-6-phosphate isomerase (Homo sapiens), P34949 | coupled PMI enzyme assay, resazurin fluorescence, 20 min; stronger effect = higher value; 1 = untreated enzyme, 0 = substrate-free blank | activation factor at 20 µM | hit rate 0.34% among 190,000 | AID 1216, 2008;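 active means activation factor of 2 or more at 20 µM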
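Test system: human phosphomannose isomerase with PGI, G6PDH, diaphorase coupling enzymes; amount: 15 ng/mL PMI; incubation: enzyme reaction with compound 20 min at room temperature; technique: resorufin fluorescence (Ex 544/Em 590 nm) from resazurin via diaphorase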
FLuc act counter: FLuc activators, initial screening, artefact control for FLuc-dependent activation tests, biochemical, ATPlite luminescence | Luciferin 4-monooxygenase (Photinus pyralis), P08659 | ATPlite luciferase biochemical, 10 min; 0 = ATP-free wells, 1 = DMSO control | activation factor at 10 µM | 200,000 tested, under 10 active | AID 1027, 2008;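 active means luciferase activation factor, scaled between plate controls, of at least 2 with compound at 10 µM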
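Assay system: Luciferase/luciferin detection reagent, cell-free biochemical luciferase assay / Also added: ATP substrate / Schedule: 10 min at ambient temperature / Measured by: luminescence measurement of luciferase light output / Benchmarks: low control with PBS replacing ATP, high control enzyme plus ATP without compound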
The depositor's hits bear a star.

Screening COc1ccc(CNC(=O)Nc2cccc3ccccc23)cc1 returned Diaph inh CS 8, FLuc inh counter 0, PMI act 0.9, Diaph act CS 0.9, PMI act hi M6P 0.9 and FLuc act counter 1.
`CN=C1C([N+](=O)[O-])=CC=C2C1=NC1(CCCCC1)N2O` gave Diaph inh CS 72*, FLuc inh counter 10, PMI act 0.3, Diaph act CS 0.3, PMI act hi M6P 0.3 and FLuc act counter 0.9.
Cc1cc(O)ccc1Nc1nc2ccccc2nc1Nc1ccc(O)cc1C was read as Diaph inh CS 59*, FLuc inh counter -5, PMI act 1.1, Diaph act CS 0.4, PMI act hi M6P 0.7 and FLuc act counter 1.1.
c1c2c(cc3sc(N4CCCCC4)nc13)OCO2 was read as Diaph inh CS 2, FLuc inh counter 80*, PMI act 1, Diaph act CS 1, PMI act hi M6P 1 and FLuc act counter 0.2.
`Cc1cc2cc(C(c3nnnn3Cc3ccco3)N3CCc4ccccc43)c(=O)[nH]c2cc1C` (configuration not stated) gave Diaph inh CS 83*, FLuc inh counter -5, PMI act 0.6, Diaph act CS 0.2, PMI act hi M6P 0.9 and FLuc act counter 1.1.
`O=C(N/N=C/c1ccccn1)c1cc([N+](=O)[O-])cc([N+](=O)[O-])c1` gave Diaph inh CS 16, FLuc inh counter -2, PMI act 1, Diaph act CS 0.8, PMI act hi M6P 1 and FLuc act counter 1.
Screening COc1ccccc1-c1ccc(=O)n(CC(=O)NC2CCc3ccccc32)n1 (configuration not stated) returned FLuc inh counter -5 and FLuc act counter 1.
Screening COc1cc(C(=O)O/N=C2/C=CC(=O)C(C)=C2C)cc(OC)c1OC returned Diaph inh CS 33, FLuc inh counter -2, PMI act 0.6, Diaph act CS 0.7, PMI act hi M6P 0.3 and FLuc act counter 1.
N/C(=N\OC(=O)c1cccc(Br)c1)c1ccncc1 was read as Diaph inh CS 8, FLuc inh counter 39, PMI act 0.9, Diaph act CS 0.9, PMI act hi M6P 0.9 and FLuc act counter 0.6.
For COc1ccc(NC(=O)N/C=C/c2ccco2)cc1 the results were Diaph inh CS -13, FLuc inh counter 3, PMI act 1.8, Diaph act CS 1.1, PMI act hi M6P 2.2* and FLuc act counter 1.
CN(C)c1ccc(NC(=O)COC(=O)CCC(=O)c2ccc(F)cc2)cc1 was read as Diaph inh CS 0, FLuc inh counter 51*, PMI act 0.9, Diaph act CS 1, PMI act hi M6P 0.9 and FLuc act counter 0.5.
CCCCC(=O)Nc1ccccc1C(=O)OCC(=O)c1ccc2c(c1)OCCO2 was read as Diaph inh CS 25, FLuc inh counter 66*, PMI act 0.8, Diaph act CS 0.7, PMI act hi M6P 0.8 and FLuc act counter 0.3.
COCCNC(=O)CN1CCC(NC(=O)Nc2ccc(C(F)(F)F)cc2)CC1 was read as Diaph inh CS 24, FLuc inh counter -8, PMI act 0.9, Diaph act CS 0.8, PMI act hi M6P 0.9 and FLuc act counter 1.1.
For NC(=O)C1CCN(S(=O)(=O)c2cccc(S(=O)(=O)N3CCCCC3)c2)CC1 the results were Diaph inh CS 5, FLuc inh counter 0, PMI act 0.9, Diaph act CS 1, PMI act hi M6P 1 and FLuc act counter 1.
CCN(Cc1ccccc1)S(=O)(=O)c1ccc(S(=O)(=O)N2CCN(CCC#N)CC2)cc1 was read as Diaph inh CS 11, FLuc inh counter -3, PMI act 0.9, Diaph act CS 0.9, PMI act hi M6P 0.9 and FLuc act counter 1.
Screening O=C(O)COc1ccccc1C(Nc1ccccn1)c1cc(Cl)c2cccnc2c1O (configuration not stated) returned Diaph inh CS 51*, FLuc inh counter -2, PMI act 0.9, Diaph act CS 0.5, PMI act hi M6P 0.9 and FLuc act counter 1.
CCn1cc(Cl)c(C(=O)Nc2nc3ccccc3n2CCN2CCCCC2)n1 was read as Diaph inh CS 3, FLuc inh counter -3, PMI act 1, Diaph act CS 1, PMI act hi M6P 1 and FLuc act counter 1.
For COc1ccc(C(=O)NC(=S)Nc2ccc(Cc3ccncc3)cc2)cc1 the results were Diaph inh CS 12, FLuc inh counter -7, PMI act 0.9, Diaph act CS 0.9, PMI act hi M6P 0.9 and FLuc act counter 1.1.
`COc1ccc2c(c1)CC/C2=N\OC(=O)c1ccccc1OC` gave Diaph inh CS 14, FLuc inh counter 72*, PMI act 1, Diaph act CS 0.9, PMI act hi M6P 1 and FLuc act counter 0.3.
Screening COc1ccc2oc(=Nc3cccc(F)c3)c(C(N)=O)cc2c1 returned Diaph inh CS 0, FLuc inh counter -5, PMI act 1, Diaph act CS 1, PMI act hi M6P 0.9 and FLuc act counter 1.
CC(C)c1ccc(/C=C/C2=NNC(=O)CC2)cc1 was read as Diaph inh CS 2, FLuc inh counter 26, PMI act 1.1, Diaph act CS 1, PMI act hi M6P 1.1 and FLuc act counter 0.7.
For O=C(Nc1cccnc1)c1cc(-c2ccc3c(c2)OCO3)on1 the results were Diaph inh CS 6, FLuc inh counter 68*, PMI act 0.9, Diaph act CS 0.9, PMI act hi M6P 0.9 and FLuc act counter 0.3.
For COc1ccc(-n2c(C)cc(/C=C3/SC(=O)N(CC(=O)N4CCOCC4)C3=O)c2C)cc1 the results were Diaph inh CS 10, FLuc inh counter 28, PMI act 0.9, Diaph act CS 0.9, PMI act hi M6P 0.7 and FLuc act counter 0.7.
`Cc1ccc(-c2cc3nc(-c4ccccc4)cc(N)n3n2)cc1` gave Diaph inh CS -4, FLuc inh counter 13, PMI act 0.9, Diaph act CS 1, PMI act hi M6P 1 and FLuc act counter 0.9.
`O=C(NNc1cccc(Cl)c1)c1cccnc1Cl` gave Diaph inh CS 3, FLuc inh counter -4, PMI act 1.7, Diaph act CS 1, PMI act hi M6P 2* and FLuc act counter 1.
`CN(C)c1ccc(N=Nc2ccccc2C(=O)OCC(=O)N(C)C2CCCCC2)cc1` gave Diaph inh CS 12, FLuc inh counter 68*, PMI act 0.9, Diaph act CS 0.9, PMI act hi M6P 1 and FLuc act counter 0.3.

Screening results from PubChem BioAssay.
